≈ marks a conversion by molar mass, not a printed value.
Key:
[1] = Antitubercular activity against Mycobacterium tuberculosis H37Ra ATCC 25177 dormant stage infected in human THP1 cells measured on day 12 by nitrate reductase assay; type: functional, THP-1; details: ATCC 25177, 288 h
[2] = Antitubercular activity against Mycobacterium tuberculosis H37Ra ATCC 25177 active stage infected in human THP1 cells measured on day 8 by nitrate reductase assay; type: functional, THP-1; details: ATCC 25177, 192 h
[3] = Antitubercular activity against Mycobacterium tuberculosis H37Ra ATCC 25177 active stage measured on day 8 by XTT reduction menadione based two-fold dilution assay; type: functional; details: ATCC 25177, 192 h
How it was run: (§1)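 M. tuberculosis H37Ra ATCC 25177 was exposed to 0.7–100 μg/mL in two-fold steps (0.7, 1.5, 3.1 … 100). Active stage was read after 8 days and dormant stage after 12 days of incubation. Inhibition was read by XTT reduction menadione assay (XRMA), absorbance 470 nm. MIC90 is the concentration giving ≥90% inhibition (µg/mL).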

[4] = Antitubercular activity against Mycobacterium tuberculosis H37Ra ATCC 25177 dormant stage measured on day 12 by XTT reduction menadione based two-fold dilution assay; type: functional; details: ATCC 25177, 288 h; how it was run: as §1
[5] = Antitubercular activity against Mycobacterium bovis BCG ATCC 35743 active stage measured on day 8 by nitrate reductase based two-fold dilution assay; type: functional, Mycobacterium bovis BCG str. ATCC 35743; details: Mycobacterium tuberculosis variant bovis BCG, ATCC 35743, 192 h
[6] = Antitubercular activity against Mycobacterium bovis BCG ATCC 35743 dormant stage measured on day 12 by nitrate reductase based two-fold dilution assay; type: functional, Mycobacterium bovis BCG str. ATCC 35743; details: Mycobacterium tuberculosis variant bovis BCG, ATCC 35743, 288 h
[7] = Cytotoxicity against human THP1 cells by MTT assay; type: toxicity, cell-based, THP-1; details: for GI50: THP1 cells; for GI90: thp-1
[8] = Cytotoxicity against human MCF7 cells by MTT assay; type: toxicity, cell-based; details: for GI50: MCF7 cells; for GI90: mcf7
[9] = Cytotoxicity against human HCT116 cells by MTT assay; type: toxicity, cell-based, HCT-116; details: for GI50: HCT116 cells; for GI90: hct-116
[10] = Selectivity index, ratio of GI50 for human MCF7 cells to MIC90 for Mycobacterium tuberculosis H37Ra ATCC 25177 active stage; type: toxicity, cell-based; details: read-out: Selectivity Index
How it was run: (§2)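 Cytotoxicity was measured on human MCF-7, HCT116 and THP-1 cells by MTT assay, with paclitaxel as reference. GI50 is the concentration inhibiting 50% of cell growth. The selectivity index is GI50 for the given cell line divided by MIC90 for the given mycobacterial strain and stage.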

[11] = Selectivity index, ratio of GI50 for human MCF7 cells to MIC90 for Mycobacterium tuberculosis H37Ra ATCC 25177 dormant stage; type: toxicity, cell-based; details: read-out: Selectivity Index
How it was run: (§3)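 Cytotoxicity was measured on human MCF-7, HCT116 and THP-1 cells by MTT assay, with paclitaxel as reference. The selectivity index is GI50 for the given cell line divided by MIC90 for the given mycobacterial strain and stage.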

[12] = Selectivity index, ratio of GI50 for human MCF7 cells to MIC90 for Mycobacterium bovis BCG ATCC 35743 active stage; type: toxicity, cell-based; details: read-out: Selectivity Index; how it was run: as §2
[13] = Selectivity index, ratio of GI50 for human MCF7 cells to MIC90 for Mycobacterium bovis BCG ATCC 35743 dormant stage; type: toxicity, cell-based; details: read-out: Selectivity Index; how it was run: as §3
[14] = Selectivity index, ratio of GI50 for human HCT116 cells to MIC90 for Mycobacterium tuberculosis H37Ra ATCC 25177 active stage; type: toxicity, cell-based, HCT-116; details: read-out: Selectivity Index; how it was run: as §2
[15] = Selectivity index, ratio of GI50 for human HCT116 cells to MIC90 for Mycobacterium tuberculosis H37Ra ATCC 25177 dormant stage; type: toxicity, cell-based, HCT-116; details: read-out: Selectivity Index; how it was run: as §3
[16] = Selectivity index, ratio of GI50 for human HCT116 cells to MIC90 for Mycobacterium bovis BCG ATCC 35743 active stage; type: toxicity, cell-based, HCT-116; details: read-out: Selectivity Index; how it was run: as §2
[17] = Selectivity index, ratio of GI50 for human HCT116 cells to MIC90 for Mycobacterium bovis BCG ATCC 35743 dormant stage; type: toxicity, cell-based, HCT-116; details: read-out: Selectivity Index; how it was run: as §3
[18] = Selectivity index, ratio of GI50 for human THP1 cells to MIC90 for Mycobacterium tuberculosis H37Ra ATCC 25177 active stage; type: toxicity, cell-based, THP-1; details: read-out: Selectivity Index; how it was run: as §2
[19] = Selectivity index, ratio of GI50 for human THP1 cells to MIC90 for Mycobacterium tuberculosis H37Ra ATCC 25177 dormant stage; type: toxicity, cell-based, THP-1; details: read-out: Selectivity Index; how it was run: as §3
[20] = Selectivity index, ratio of GI50 for human THP1 cells to MIC90 for Mycobacterium bovis BCG ATCC 35743 active stage; type: toxicity, cell-based, THP-1; details: read-out: Selectivity Index; how it was run: as §2
[21] = Selectivity index, ratio of GI50 for human THP1 cells to MIC90 for Mycobacterium bovis BCG ATCC 35743 dormant stage; type: toxicity, cell-based, THP-1; details: read-out: Selectivity Index; how it was run: as §3
Escherichia coli [22] = experiment: Growth inhibition of Escherichia coli at 30 ug/ml; type: functional; details: read-out: GI
Escherichia coli [23] = experiment: Growth inhibition of Escherichia coli at 10 ug/ml; type: functional; details: read-out: GI
Escherichia coli [24] = experiment: Growth inhibition of Escherichia coli at 3 ug/ml; type: functional; details: read-out: GI
How it was run: (§4)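 Screened against Gram-negative E. coli and P. aeruginosa and Gram-positive S. aureus and B. subtilis. Compound was tested at 3 µg/ml, and the read-out is percent growth inhibition.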

Pseudomonas aeruginosa [25] = experiment: Growth inhibition of Pseudomonas aeruginosa at 30 ug/ml; type: functional; details: read-out: GI
Pseudomonas aeruginosa [26] = experiment: Growth inhibition of Pseudomonas aeruginosa at 10 ug/ml; type: functional; details: read-out: GI
Pseudomonas aeruginosa [27] = experiment: Growth inhibition of Pseudomonas aeruginosa at 3 ug/ml; type: functional; details: read-out: GI; how it was run: as §4
Staphylococcus aureus [28] = experiment: Growth inhibition of Staphylococcus aureus at 30 ug/ml; type: functional; details: read-out: GI
Staphylococcus aureus [29] = experiment: Growth inhibition of Staphylococcus aureus at 10 ug/ml; type: functional; details: read-out: GI
Staphylococcus aureus [30] = experiment: Growth inhibition of Staphylococcus aureus at 3 ug/ml; type: functional; details: read-out: GI; how it was run: as §4
Bacillus subtilis [31] = experiment: Growth inhibition of Bacillus subtilis at 30 ug/ml; type: functional; details: read-out: GI
Bacillus subtilis [32] = experiment: Growth inhibition of Bacillus subtilis at 10 ug/ml; type: functional; details: read-out: GI
Bacillus subtilis [33] = experiment: Growth inhibition of Bacillus subtilis at 3 ug/ml; type: functional; details: read-out: GI; how it was run: as §4

SMILES | MIC90 [1] | MIC90 [2] | IC50 [3] | MIC90 [3] | IC50 [4] | MIC90 [4] | IC50 [5] | MIC90 [5] | IC50 [6] | MIC90 [6] | GI50 [7] | GI90 [7] | GI50 [8] | GI90 [8] | GI50 [9] | GI90 [9] | selectivity ratio [10] | selectivity ratio [11] | selectivity ratio [12] | selectivity ratio [13] | further results
C/C(=N\Nc1nc(-c2ccc(F)cc2)cs1)c1sc(C)nc1C | 44.3 µg/mL (≈ 128 µM) | 57 µg/mL (≈ 165 µM) | 2.67 µg/mL (≈ 7.71 µM) | 25.3 µg/mL (≈ 72.9 µM) | 2.04 µg/mL (≈ 5.89 µM) | 53.8 µg/mL (≈ 155 µM) | 6 µg/mL (≈ 17.3 µM) | 9.29 µg/mL (≈ 26.8 µM) | 6.04 µg/mL (≈ 17.4 µM) | 10.4 µg/mL (≈ 30.1 µM) | > 100 µg/mL | > 100 µg/mL | > 100 µg/mL | > 100 µg/mL | > 100 µg/mL | > 100 µg/mL | 4 | 2 | 11 | 10 | selectivity ratio [14]: 4; selectivity ratio [15]: 2; selectivity ratio [16]: 11; selectivity ratio [17]: 10; selectivity ratio [18]: 4; selectivity ratio [19]: 2; selectivity ratio [20]: 11; selectivity ratio [21]: 10; inhibition of growth at 30 µg/mL (Escherichia coli [22]): 84.3%; inhibition of growth at 10 µg/mL (Escherichia coli [23]): 77.3%; inhibition of growth at 3 µg/mL (Escherichia coli [24]): 64%; inhibition of growth at 30 µg/mL (Pseudomonas aeruginosa [25]): 81.7%; inhibition of growth at 10 µg/mL (Pseudomonas aeruginosa [26]): 76.8%; inhibition of growth at 3 µg/mL (Pseudomonas aeruginosa [27]): 62%; inhibition of growth at 30 µg/mL (Staphylococcus aureus [28]): 83.5%; inhibition of growth at 10 µg/mL (Staphylococcus aureus [29]): 75.9%; inhibition of growth at 3 µg/mL (Staphylococcus aureus [30]): 61.6%; inhibition of growth at 30 µg/mL (Bacillus subtilis [31]): 82.2%; inhibition of growth at 10 µg/mL (Bacillus subtilis [32]): 74.1%; inhibition of growth at 3 µg/mL (Bacillus subtilis [33]): 58.6%
C/C(=N\NC(N)=S)c1sc(C)nc1C | > 100 µg/mL | > 100 µg/mL | 0.21 µg/mL (≈ 0.92 µM) | > 100 µg/mL | 0.19 µg/mL (≈ 0.832 µM) | 30.5 µg/mL (≈ 134 µM) | 4.42 µg/mL (≈ 19.4 µM) | > 100 µg/mL | 5.09 µg/mL (≈ 22.3 µM) | > 100 µg/mL | > 100 µg/mL | > 100 µg/mL | > 100 µg/mL | > 100 µg/mL | > 100 µg/mL | > 100 µg/mL | 1 | 3 | 1 | 1 | selectivity ratio [14]: 1; selectivity ratio [15]: 3; selectivity ratio [16]: 1; selectivity ratio [17]: 1; selectivity ratio [18]: 1; selectivity ratio [19]: 3; selectivity ratio [20]: 1; selectivity ratio [21]: 1; inhibition of growth at 30 µg/mL (Escherichia coli [22]): 85%; inhibition of growth at 10 µg/mL (Escherichia coli [23]): 76.8%; inhibition of growth at 3 µg/mL (Escherichia coli [24]): 66.4%; inhibition of growth at 30 µg/mL (Pseudomonas aeruginosa [25]): 85.4%; inhibition of growth at 10 µg/mL (Pseudomonas aeruginosa [26]): 76.3%; inhibition of growth at 3 µg/mL (Pseudomonas aeruginosa [27]): 64.7%; inhibition of growth at 30 µg/mL (Staphylococcus aureus [28]): 84.2%; inhibition of growth at 10 µg/mL (Staphylococcus aureus [29]): 75.4%; inhibition of growth at 3 µg/mL (Staphylococcus aureus [30]): 64.2%; inhibition of growth at 30 µg/mL (Bacillus subtilis [31]): 82.9%; inhibition of growth at 10 µg/mL (Bacillus subtilis [32]): 73.5%; inhibition of growth at 3 µg/mL (Bacillus subtilis [33]): 61.5%

Source: ChEMBL document CHEMBL3872252, “New bithiazolyl hydrazones: Novel synthesis, characterization and antitubercular evaluation” (Bioorg Med Chem Lett, 2017)
